Series [1] relates to HCT-116. Description: Induction of apoptosis in human HCT116 cells assessed as caspase 3 activation after 24 hrs. Type of series: functional, cell-based. As to conditions: HCT-116, 24 h. In outline:
(§1)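 A live-cell, high-throughput caspase-3 activator assay was used, with fluorescent caspase-3 substrates in intact cells. EC50 values for caspase activation are the mean ± SEM of three or more experiments.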

Series [2] relates to T47D. Description: Induction of apoptosis in human T47D cells assessed as caspase 3 activation after 24 hrs. The series is classed as functional, cell-based. The essentials: as §1
The subject of series [3] is P388. Nature of the series: Cytotoxicity against mouse P388 cells. The series is classed as functional, cell-based. The essentials: (§2)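 Cytotoxicity IC50 was measured in parental P388 cells and in the P388/ADR line, which overexpresses the ABC transporter Pgp-1 (MDR-1). Values are the mean ± SEM of three experiments.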
Series [4] concerns P388. Description: Cytotoxicity against adriamycin-resistant mouse P388 cells expressing p-glycoprotein. The series is classed as functional, cell-based. In outline:
as §2

The subject of series [5] is HCT-116. Nature of the series: Growth inhibition of human HCT116 cells after 48 hrs by CellTiter-Glo assay. As to conditions: HCT-116, 48 h. The series is classed as functional. The essentials:
(§3)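 Cells were exposed continuously to the compound for 48 h at 37 °C. CellTiter-Glo reagent was then added and the samples mixed by agitation. After 10-15 min at room temperature, luminescence was read. GI50 was taken as 50% inhibition of cell proliferation. Values are the mean ± SEM of three experiments.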

For series [6], the system named is T47D. Nature of the series: Growth inhibition of human T47D cells after 48 hrs by CellTiter-Glo assay. Type of series: functional. In outline:
as §3

The nature of series [7]: Inhibition of tubulin polymerization.
Series [8] has as its system MX1. Description: Antitumor activity in human MX1 cells xenografted crl:Nu/Nu-nuBR mouse assessed as tumor growth inhibition at 10 mg/kg, iv administered once weekly for 2 weeks. The series is classed as functional. The settings on record: MX1, 336 h.
The test system of series [9] is Mus musculus. Description: Toxicity in human MX1 cells xenografted crl:Nu/Nu-nuBR mouse assessed as decrease in body weight at 10 mg/kg, iv administered once weekly for 2 weeks. Type of series: organism-based. Details: dose 10 mg/kg, route intravenous; scale not given: the % may be the effect or the level left. As to conditions: in vivo, 336 h.
The subject of series [10] is MX1. Description: Antitumor activity in human MX1 cells xenografted crl:Nu/Nu-nuBR mouse assessed as tumor growth inhibition at 2.5 mg/kg, iv administered once a day for 5 days for 2 weeks. Type of series: functional.
Series [11] concerns Mus musculus. Description: AUC in C57BL/6 mouse brain at 2.5 mg/kg, iv. Type of series: ADME, organism-based. Details: dose 2.5 mg/kg, route intravenous. As to conditions: in vivo.
Series [12] is described as follows: Therapeutic index, ratio of MTD for human MX1 cells xenografted crl:Nu/Nu-nuBR mouse to tumor growth inhibition in human MX1 cells xenografted crl:Nu/Nu-nuBR mouse. As to conditions: in vivo.
Series [13] relates to Mus musculus. Nature of the series: AUC in C57BL/6 mouse plasma at 2.5 mg/kg, iv. The series is classed as ADME, organism-based. More on the design: dose 2.5 mg/kg, route intravenous. As to conditions: in vivo.
Series [14] in a line: Toxicity in human MX1 cells xenografted crl:Nu/Nu-nuBR mouse. Type of series: organism-based. As to conditions: in vivo. In outline:
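MX-1 human breast tumour xenograft in mice; dosed intravenously once weekly at several dose levels […]. Tolerability was judged by maximum body weight decrease, alongside tumour growth measurement.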

Series [15] can be described thus: Displacement of fluorescent labeled colchicine from tubulin at 50 uM.
The next series has as its system PC-3. Description: Antitumor activity in human PC3 cells xenografted crl:Nu/Nu-nuBR mouse assessed as tumor growth inhibition at 10 mg/kg, iv administered once weekly for 2 weeks. More on the design: dose 10 mg/kg. The series is classed as functional, organism-based.

The source made the active and inactive calls. No cut-off for these calls is given here.

With `CN(c1ccc(Cl)cc1)c1nc(Cl)nc2ccccc12`, the EC50 was 72 nM in the series on HCT-116 [1] and 68 nM with T47D [2].

For the compound `COc1ccc(N(C)c2ncnc3ccccc23)cc1`, the EC50 stood at 8 nM in the series on HCT-116 [1] and 6 nM with T47D [2].

For `CCOc1ccc(N(C)c2nc(Cl)nc3ccccc23)cc1`, the concentration for a half-maximal effect (EC50) in the series on HCT-116 [1] and with T47D [2] was 5 nM in each case.

Regarding `COc1cccc(N(C)c2nc(Cl)nc3ccccc23)c1OC`, the figures for the concentration giving a half-maximal response (EC50) in the series on HCT-116 [1] and with T47D [2] were 1110 nM and 680 nM, respectively.

Take `CN(c1ccc([N+](=O)[O-])cc1)c1nc(Cl)nc2ccccc12`: the values for the 50% effective concentration (EC50) with HCT-116 [1] and with T47D [2] were 1400 nM and 770 nM, respectively.

Regarding `CN(c1ccc(Oc2ccccc2)cc1)c1nc(Cl)nc2ccccc12`, the EC50 with HCT-116 [1] and in the series with T47D [2] was greater than 10000 nM throughout.

For the compound `CC[C@]1(O)C[C@@H]2CN(CCc3c([nH]c4ccccc34)[C@@](C(=O)OC)(c3cc4c(cc3OC)N(C)[C@H]3[C@@](O)(C(=O)OC)[C@H](OC(C)=O)[C@]5(CC)C=CCN6CC[C@]43[C@@H]65)C2)C1` [VINBLASTINE], the values for the IC50 in the series with P388 [3] and in the series with P388 [4] were 0.6 nM and 27 nM, respectively.

`CN(c1ccc(OC(F)(F)F)cc1)c1nc(Cl)nc2ccccc12`: the EC50 in the series with HCT-116 [1] came out at 59 nM; in the series on T47D [2] it was 49 nM.

Consider `COc1ccc(N(C)c2nc(Cl)nc3ccccc23)cc1OC`, for which the half-maximal effective concentration (EC50) amounted to 15 nM in the series on HCT-116 [1] and 9 nM in the series on T47D [2].

In the case of `CN(c1ccccc1)c1nc(Cl)nc2ccccc12`, the values for the EC50 in the series on HCT-116 [1] and in the series with T47D [2] were 300 nM and 210 nM, respectively.

Regarding `CC(=O)O[C@@]12CO[C@@H]1C[C@H](O)[C@@]1(C)C(=O)[C@H](O)C3=C(C)[C@@H](OC(=O)[C@H](O)[C@@H](NC(=O)OC(C)(C)C)c4ccccc4)C[C@@](O)([C@@H](OC(=O)c4ccccc4)[C@H]21)C3(C)C` [DOCETAXEL], the IC50 is 2 nM with P388 [3] and 277 nM with P388 [4].

`COc1ccc(Oc2ncnc3ccccc23)cc1`: the EC50 in the series with HCT-116 [1] and in the series with T47D [2] was greater than 10000 nM in each case.

Regarding `COc1cccc(N(C)c2nc(Cl)nc3ccccc23)c1`, the EC50 in the series on HCT-116 [1] came to 31 nM; with T47D [2] it was 25 nM.

For the compound `COc1ccc(N(C)c2nc(Cl)nc3cc(Cl)ccc23)cc1`, the EC50 in the series on HCT-116 [1] came to 350 nM; in the series with T47D [2], 300 nM.

As to `COc1ccc(N(C)c2nc(Cl)nc3cc(OC)c(OC)cc23)cc1`, the half-maximal effective concentration (EC50) in the series on HCT-116 [1] came out at 970 nM; with T47D [2], 590 nM.

As to `CN(c1ccc(O)cc1)c1nc(Cl)nc2ccccc12`, the results for the 50% effective concentration (EC50) in the series with HCT-116 [1] and in the series with T47D [2] were 120 nM and 85 nM, respectively.

With `COc1ccc(N(C)c2nc(NC/C=C(\C)CCC=C(C)C)nc3ccccc23)cc1`, the concentration for 50% growth inhibition (GI50) was determined as 350 nM in the series with HCT-116 [5] and 850 nM in the series on T47D [6].

With `CCN(c1ccc(OC)cc1)c1nc(Cl)nc2ccccc12`, the values for the EC50 in the series with HCT-116 [1] and with T47D [2] were 49 nM and 39 nM, respectively.

Turning to `COc1ccc(Nc2nc(Cl)nc3ccccc23)cc1`, the EC50 with HCT-116 [1] and in the series with T47D [2] was greater than 10000 nM in each case.

As for `COc1cc2c(c(OC)c1OC)-c1ccc(OC)c(=O)cc1[C@@H](NC(C)=O)CC2` [COLCHICINE], in [7], 500 nM corresponded to half-maximal inhibition (IC50).

Regarding `COc1ccc(CN(C)c2nc(Cl)nc3ccccc23)cc1`, the EC50 amounted to 120 nM in the series with HCT-116 [1] and 68 nM in the series on T47D [2].

Consider `CN(c1ccc2c(c1)OCO2)c1nc(Cl)nc2ccccc12`, for which the EC50 stood at 65 nM in the series with HCT-116 [1] and 31 nM with T47D [2].

On to `COc1ccc(N(C)c2nc(Cl)nc3ccc(Cl)cc23)cc1`, for which the values for the EC50 with HCT-116 [1] and in the series on T47D [2] were 13 nM and 10 nM, respectively.

For the compound `COc1ccccc1N(C)c1nc(Cl)nc2ccccc12`, the values for the EC50 with HCT-116 [1] and with T47D [2] were greater than 10000 nM and 4440 nM, respectively.

As for `COc1ccc(N(C)c2nc(Cl)nc3ccccc23)cn1`, the GI50 was 40 nM with HCT-116 [5] and 37 nM with T47D [6]. For the same compound, the figures for the EC50 with HCT-116 [1] and in the series on T47D [2] were 29 nM and 17 nM, respectively.

On to `COc1ccc(N(C)c2nc(Cl)nc3ccccc23)cc1`, for which the IC50 was 2.1 nM in the series on P388 [3], less than 400 nM in series [7] and 2.2 nM in the series with P388 [4]. In addition, the inhibition in vivo at 10 mg/kg in the series with MX1 [8] was greater than 95%. Further, in the series on Mus musculus [9], the Activity is given as less than 10%. Further, the GI50 came out at 2 nM in the series with HCT-116 [5] and 1 nM in the series with T47D [6]. In addition, in the series on MX1 [10], the inhibition in vivo at 2.5 mg/kg is 90%. The figures for the AUC with Mus musculus [11] and in the series on Mus musculus [13] were 20563 ng/mL and 669 ng/mL, respectively. Further, the selectivity ratio in series [12] came to 2.5. For the same compound, the MTD in [14] is 25 mg/kg. Further, the result (in series [15]; in the series with PC-3) was Active.

For the compound `Cc1ccc(N(C)c2nc(Cl)nc3ccccc23)cc1`, the EC50 turned out to be 21 nM with HCT-116 [1] and 15 nM with T47D [2].

As to `COc1ccc(Nc2nc(Cl)nc3cc(OC)c(OC)cc23)cc1`, the concentration giving a half-maximal response (EC50) in the series on HCT-116 [1] and in the series on T47D [2] was greater than 10000 nM each time.
